Experimental findings from ChEMBL document CHEMBL1146375, “Synthetic studies on novel benzimidazolopeptides with antimicrobial, cytotoxic and anthelmintic potential” (2007) are described below.

≈ marks a conversion by molar mass, not a printed value. Residues, ends and D or L forms follow the SMILES beside them. *: point of attachment. X4 = Cc1cc2nc(-c3ccc(C(=O)*)cc3)[nH]c2cc1C

The test system of experiment [1] is Bacillus subtilis. The experiment is described as follows: Antibacterial activity against Bacillus subtilis NCIM 2063 after 18 hrs by disc diffusion method. The format is functional. Summed up: (§1)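 Modified Kirby-Bauer disc diffusion. Plates inoculated with spore suspension (about 6 × 10⁴ spores mL^-1). Sterile 6 mm paper discs carried test samples at 10 mg mL^-1; ciprofloxacin disc as reference, DMF disc as negative control. Plates held 18 h at 37 °C. Inhibition zone diameters (mm) averaged over triplicate sets.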
On the technique in general: In agar diffusion tests the substance spreads into inoculated agar from a disc or well.

Experiment [2] deals with Staphylococcus aureus. The experiment is described as follows: Antibacterial activity against Staphylococcus aureus NCIM 2079 after 18 hrs by disc diffusion method. The format is functional. The method in brief:
as §1

For experiment [3], the system named is Pseudomonas aeruginosa. The experiment is described as follows: Antibacterial activity against Pseudomonas aeruginosa NCIM 2034 after 18 hrs by disc diffusion method. The format is functional. Summed up: as §1
Experiment [4] deals with Escherichia coli. Nature of the experiment: Antibacterial activity against Escherichia coli NCIM 2065 after 18 hrs by disc diffusion method. The format is functional. The method in brief: as §1
In experiment [5] the test system is Candida albicans. The experiment is described as follows: Antifungal activity against Candida albicans MUCC 29 after 48 hrs by disc diffusion method. It is filed as functional. The method in brief: (§2)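 Agar well diffusion on plates inoculated with spore suspension in normal saline from cultures on Sabouraud's broth. Wells punched and loaded with test samples or griseofulvin at 10 mg mL^-1, with DMSO as negative control. Incubated 48 h at 37 °C.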

The subject of experiment [6] is Microsporum audouinii. The experiment is described as follows: Antifungal activity against Microsporum audouinii MUCC 545 after 48 hrs by disc diffusion method. It is filed as functional. The method in brief: as §2
The test system of experiment [7] is Trichophyton benhamiae. Nature of the experiment: Antifungal activity against Trichophyton mentagrophytes MUCC 665 after 48 hrs by disc diffusion method. It is filed as functional, Arthroderma benhamiae. The method in brief: as §2
For experiment [8], the system named is Aspergillus niger. Nature of the experiment: Antifungal activity against Aspergillus niger MUCC 177 after 48 hrs by disc diffusion method. The format is functional. The method in brief: as §2
The test system of experiment [9] is Bacillus subtilis. The experiment is described as follows: Antibacterial activity against Bacillus subtilis NCIM 2063 after 18 hrs by tube dilution method. It is filed as functional. As to conditions: NCIM 2063, 18 h. The method in brief:
(§3)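 Tube dilution MIC. Stock diluted in sterile broth to seven concentrations from 200 to 3.1 […]. Each tube inoculated with one loopful of test bacterium and incubated 18 h at 37 °C. MIC read from presence or absence of growth.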

For experiment [10], the system named is Staphylococcus aureus. The experiment is described as follows: Antibacterial activity against Staphylococcus aureus NCIM 2079 after 18 hrs by tube dilution method. The settings on record: NCIM 2079, 18 h. It is filed as functional. Summed up:
as §3

In experiment [11] the test system is Pseudomonas aeruginosa. The experiment is described as follows: Antibacterial activity against Pseudomonas aeruginosa NCIM 2034 after 18 hrs by tube dilution method. It is filed as functional. The settings on record: NCIM 2034, 18 h. The method in brief: as §3
Experiment [12] deals with Escherichia coli. Nature of the experiment: Antibacterial activity against Escherichia coli NCIM 2065 after 18 hrs by tube dilution method. It is filed as functional. As to conditions: NCIM 2065, 18 h.
Experiment [13] relates to Candida albicans. The experiment is described as follows: Antifungal activity against Candida albicans MUCC 29 after 48 hrs by tube dilution method. The format is functional. Summed up:
(§4)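 Tube dilution MIC as for bacteria (seven concentrations, 200–3.1 […]), with DMSO in place of DMF. Tubes inoculated with fungal culture and incubated 48 h at 37 °C. MIC read from presence or absence of growth.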

Experiment [14] deals with Microsporum audouinii. Nature of the experiment: Antifungal activity against Microsporum audouinii MUCC 545 after 48 hrs by tube dilution method. The format is functional. The method in brief: as §4
Experiment [15] relates to Trichophyton benhamiae. The experiment is described as follows: Antifungal activity against Trichophyton mentagrophytes MUCC 665 after 48 hrs by tube dilution method. The format is functional, Arthroderma benhamiae. The method in brief:
as §4

The test system of experiment [16] is Eudrilus. The experiment is described as follows: Anthelmintic activity against Eudrilus sp. assessed as mean paralyzing time. It is filed as functional. Summed up:
(§5)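 Earthworms exposed to test suspensions at 2 mg mL^-1 (0.2% w/v), made by triturating compound with Tween 80 (0.5%) and distilled water, then mechanically stirred 30 min. Mebendazole suspension prepared alike as reference. Paralysis and death times recorded; death confirmed by no movement in 50 °C water. Means from triplicate sets.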

For experiment [17], the system named is Eudrilus. The experiment is described as follows: Anthelmintic activity against Eudrilus sp. assessed as mean death time. The format is functional. The method in brief: (§6)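 Earthworms exposed to test suspensions at 2 mg mL−1, prepared by triturating compound with Tween 80 (0.5%) and distilled water, stirring 30 min, then diluting to 0.2% w/v. Mebendazole suspension was made the same way. Death was confirmed by moving worms into 50 °C warm water and looking for movement. Mean death time (min) taken from triplicate sets.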

A short description of experiment [18]: Anthelmintic activity against Megascoplex konkanensis ICARBC 211 assessed as mean paralyzing time. The format is functional. Summed up: as §5
Experiment [19] in a line: Anthelmintic activity against Megascoplex konkanensis ICARBC 211 assessed as mean death time. It is filed as functional. The method in brief: as §5
For experiment [20], the system named is Pontoscolex corethrurus. The experiment is described as follows: Anthelmintic activity against Pontoscolex corethrurus ICARBC 408 assessed as mean paralyzing time. The format is functional. The method in brief: as §5
Experiment [21] relates to Pontoscolex corethrurus. Nature of the experiment: Anthelmintic activity against Pontoscolex corethrurus ICARBC 408 assessed as mean death time. It is filed as functional. The method in brief: as §6

Take `Cc1cc2nc(-c3ccc(C(=O)N[C@@H](CC(C)C)C(=O)NCC(=O)O)cc3)[nH]c2cc1C`: the “inhibition zone (IZ)” value in [1] is on record as 13 mm; in experiment [2] it was 10 mm; in experiment [3], 23 mm; in experiment [4], 17 mm; in [5], 19 mm; in [6], 11 mm. The “inhibition zone (IZ)” value in experiment [7] was found to be 14 mm; in [8], 17 mm. Also, the MIC (commonly the lowest concentration found to suppress growth) in [9] is 6 µg/mL (≈ 13.7 µM); in [10], 12.5 µg/mL (≈ 28.6 µM); in [11] it was 6 µg/mL (≈ 13.7 µM); in [12] it was 12.5 µg/mL (≈ 28.6 µM); in experiment [13] it was 6 µg/mL (≈ 13.7 µM); in experiment [14], 25 µg/mL (≈ 57.3 µM). This compound also displayed a minimum inhibitory concentration (MIC) in experiment [15] of 6 µg/mL (≈ 13.7 µM). For the same compound, the Time is recorded as 32.8 min in [16], 40.24 min in experiment [17], 36.61 min in experiment [20] and 48.39 min in experiment [21]. In addition, the TIME was 0.438 h in experiment [18] and 0.671 h in [19].

Consider `COC(=O)[C@H](Cc1ccc(O)cc1)NC(=O)[C@H](C)NC(=O)[C@H](Cc1c[nH]c2ccccc12)NC(=O)c1cc(-c2nc3cc(C)c(C)cc3[nH]2)ccc1O`, for which the “inhibition zone (IZ)” value in experiment [1] is 13 mm; in [2], 10 mm; in [3], 21 mm; in experiment [4], 16 mm; in experiment [5] it was 17 mm; in experiment [6], 11 mm. In addition, the “inhibition zone (IZ)” value in experiment [7] was 14 mm; in [8], 16 mm. The MIC in experiment [9] was found to be 12.5 µg/mL (≈ 17.4 µM); in [10], 12.5 µg/mL (≈ 17.4 µM); in [11] it was 6 µg/mL (≈ 8.37 µM); in experiment [12], 12.5 µg/mL (≈ 17.4 µM); in experiment [13], 6 µg/mL (≈ 8.37 µM); in [14], 12.5 µg/mL (≈ 17.4 µM). Besides, inhibition of growth in experiment [15] (MIC) required 6 µg/mL (≈ 8.37 µM). Also, the Time is reported as 13.41 min in [16], 24.07 min in experiment [17], 17.6 min in [20] and 29.34 min in experiment [21]. The figures for the TIME in experiment [18] and in experiment [19] were 0.228 h and 0.379 h, respectively.

For the compound `COC(=O)CNC(=O)[C@H](Cc1ccc(O)cc1)NC(=O)[C@H](C)NC(=O)c1cc(I)c(-c2nc3cc(C)c(C)cc3[nH]2)c(I)c1`, the “inhibition zone (IZ)” value is 15 mm in experiment [1]; 12 mm in experiment [2]; 20 mm in experiment [3]; 17 mm in experiment [4]; 15 mm in experiment [5]; 9 mm in [6]. The “inhibition zone (IZ)” value in experiment [7] was found to be 13 mm; in experiment [8], 15 mm. For the same compound, the MIC in [9] stood at 6 µg/mL (≈ 7.29 µM); in experiment [10] it was 12.5 µg/mL (≈ 15.2 µM); in [11], 6 µg/mL (≈ 7.29 µM); in experiment [12], 12.5 µg/mL (≈ 15.2 µM); in experiment [13], 6 µg/mL (≈ 7.29 µM); in experiment [14], 12.5 µg/mL (≈ 15.2 µM). Moreover, the lowest concentration to inhibit growth in experiment [15] (MIC) was 12.5 µg/mL (≈ 15.2 µM). The Time was 27.42 min in [16], 45.3 min in [17], 34.13 min in experiment [20] and 48.24 min in [21]. The TIME in experiment [18] came out at 0.472 h; in [19], 0.652 h.

As to `CC[C@H](C)[C@H](NC(=O)CNC(=O)[C@H](Cc1c[nH]c2ccccc12)NC(=O)c1ccc(-c2nc3cc(C)c(C)cc3[nH]2)cc1)C(=O)N[C@@H](C)C(=O)OC` (X4-WGIA-OMe), the “inhibition zone (IZ)” value is on record as 14 mm in experiment [1]; 10 mm in [2]; 20 mm in [3]; 18 mm in experiment [4]; 19 mm in experiment [5]; 10 mm in experiment [6]. The “inhibition zone (IZ)” value in experiment [7] stood at 9 mm; in experiment [8], 19 mm. For the same compound, the minimum inhibitory concentration (MIC) came to 6 µg/mL (≈ 8.48 µM) in [9]; 12.5 µg/mL (≈ 17.7 µM) in [10]; 6 µg/mL (≈ 8.48 µM) in experiment [11]; 12.5 µg/mL (≈ 17.7 µM) in [12]; 25 µg/mL (≈ 35.3 µM) in experiment [13]; 6 µg/mL (≈ 8.48 µM) in [14]. In experiment [15], this compound yielded an MIC of 25 µg/mL (≈ 35.3 µM). Besides, the Time in [16] was found to be 13.59 min; in [17], 24.1 min; in experiment [20] it was 17.22 min; in experiment [21], 29.57 min. For the same compound, the results for the TIME in experiment [18] and in experiment [19] were 0.221 h and 0.375 h, respectively.
